Results published in ChEMBL document CHEMBL2417413, “Synthesis and biological evaluation of 1,7,8,8a-tetrahydro-3H-oxazolo[3,4-a]pyrazin-6(5H)-ones as antitumoral agents” (Bioorg Med Chem, 2013).
Calls of active or inactive are those of the source. The calls are words filed in the database; no cut-off is given here.

Experiments:
8305C [1] = test: Induction of apoptosis in human 8305C cells assessed as DNA fragmentation at 50 uM after 24 hrs by SYBR green-1 staining-based electrophoretic analysis; assay type: functional, cell-based
How it was run: (§1)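 After 24 h of treatment, DNA was extracted from untreated and treated cells. Fragments were separated on a 2% agarose gel with SYBR Green I staining, and GAPDH-1 served as the reference gene.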

FTC-133 [2] = test: Induction of apoptosis in human FTC-133 cells assessed as DNA fragmentation at 50 uM after 24 hrs by SYBR green-1 staining-based electrophoretic analysis; assay type: functional, cell-based; how it was run: as §1
8305C [3] = test: Induction of apoptosis in human 8305C cells assessed as caspase-3 activation at 50 uM after 24 hrs by fluorescence microscopic analysis (reference value: 3.22 +/- 1%); assay type: functional
FTC-133 [4] = test: Induction of apoptosis in human FTC-133 cells assessed as caspase-3 activation at 50 uM after 24 hrs by fluorescence microscopic analysis (reference value: 2.51 +/- 1%); assay type: functional
8305C [5] = test: Cytotoxicity against human 8305C cells assessed as reduction in cell viability after 24 hrs by MTT assay; assay type: functional, cell-based
How it was run: (§2)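 Cells seeded at 6 × 10^5 per well and exposed to 5–100 µM for 24 h at 37 °C in 5% CO2. Then 0.5% MTT in PBS (pH 7.4) was added for 1 h, supernatant replaced with DMSO, and OD read at 570 nm. IC50 was read graphically from dose-effect curves. Values are mean ± SD of four independent experiments, each run in triplicate.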

FTC-133 [6] = test: Cytotoxicity against human FTC-133 cells assessed as reduction in cell viability after 24 hrs by MTT assay; assay type: functional, cell-based; conditions: FTC-133, 24 h; how it was run: as §2
8305C [7] = test: Cytotoxicity against human 8305C cells assessed as reduction in cell viability at 50 uM after 24 hrs by MTT assay; assay type: functional, cell-based
How it was run: (§3)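 Cultures were treated at 50 µM for 24 h at 37 °C in 5% CO2 alongside untreated controls. Viability was read by MTT reduction (0.5% MTT in PBS pH 7.4, 1 h), with formazan dissolved in DMSO and OD measured at 570 nm.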

FTC-133 [8] = test: Cytotoxicity against human FTC-133 cells assessed as reduction in cell viability at 50 uM after 24 hrs by MTT assay; assay type: functional, cell-based; how it was run: as §3

| Compound | Activity (8305C [1]) | Activity (FTC-133 [2]) | Activity (8305C [3]) [%] | Activity (FTC-133 [4]) [%] | IC50 (8305C [5]) [µM] | IC50 (FTC-133 [6]) [µM] | Activity (8305C [7]) | Activity (FTC-133 [8]) |
| --- | --- | --- | --- | --- | --- | --- | --- | --- |
| O=C1CN2/C(=N/c3cccc4ccccc34)OCC2CN1C1CCCCC1 (configuration not stated) | Active | Active | 78.56 | 90.56 | 61 | 44.8 | Active | Active |
| O=C1CN2/C(=N/c3ccc4ccc5cccc6ccc3c4c56)OCC2CN1C1CCCCC1 (configuration not stated) | Active | Active | 68.3 | 89.24 | 68.5 | 48.3 | Active | Active |
| O=C1CN2/C(=N/c3ccc4ccc5cccc6ccc3c4c56)OCC2CN1c1ccccc1 (configuration not stated) | Active | Active | 18.24 | 29.3 | 80.3 | 74.2 | Active | Active |
| O=C1CN2/C(=N/c3ccccc3)OCC2CN1C1CCCCC1 (configuration not stated) | Active | Active | 75.88 | 88.68 | 70.7 | 50 | Active | Active |
